Experimental data reported in ChEMBL document CHEMBL3804753, “Substituted quinolines as noncovalent proteasome inhibitors” (Bioorg Med Chem, 2016).

Assays:
[1] = compound: Cc1cc(C)c2cc(C3=CCCCC3)c(C)nc2c1; experiment: Mixed type inhibition of human 20S proteasome chymotryptic-like activity using Suc-LLVY-AMC as substrate assessed as Vmax for substrate at 4 uM by Lineweaver-Burk plot analysis (reference value: 0.1959 to 0.2691 umol/min)
How it was run: (§1)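 Kinetics of CT-L activity of purified human 20S proteasome with Suc-LLVY-AMC substrate increased stepwise. Measured at five compound concentrations or vehicle, 37 °C. Fluorescence of released AMC gave rates.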

[2] = compound: Cc1cc(C)c2cc(C3=CCCCC3)c(C)nc2c1; experiment: Mixed type inhibition of human 20S proteasome chymotryptic-like activity using Suc-LLVY-AMC as substrate assessed as Vmax for substrate at 10 uM by Lineweaver-Burk plot analysis (reference value: 0.1959 to 0.2691 umol/min ); how it was run: as §1
[3] = compound: Cc1cc(C)c2cc(C3=CCCCC3)c(C)nc2c1; experiment: Mixed type inhibition of human 20S proteasome chymotryptic-like activity using Suc-LLVY-AMC as substrate assessed as Vmax for substrate at 8 uM by Lineweaver-Burk plot analysis (reference value: 0.1959 to 0.2691 umol/min); how it was run: as §1
[4] = compound: Cc1cc(C)c2cc(C3=CCCCC3)c(C)nc2c1; experiment: Mixed type inhibition of human 20S proteasome chymotryptic-like activity using Suc-LLVY-AMC as substrate assessed as Vmax for substrate at 5 uM by Lineweaver-Burk plot analysis (reference value: 0.1959 to 0.2691 umol/min); how it was run: as §1
[5] = compound: Cc1cc(C)c2cc(C3=CCCCC3)c(C)nc2c1; experiment: Mixed type inhibition of human 20S proteasome chymotryptic-like activity using Suc-LLVY-AMC as substrate assessed as Vmax for substrate at 9 uM by Lineweaver-Burk plot analysis (reference value: 0.1959 to 0.2691 umol/min); how it was run: as §1
[6] = compound: Cc1cc(C)c2cc(C3=CCCCC3)c(C)nc2c1; experiment: Mixed type inhibition of human 20S proteasome chymotryptic-like activity using Suc-LLVY-AMC as substrate assessed as Vmax for substrate at 7 uM by Lineweaver-Burk plot analysis (reference value: 0.1959 to 0.2691 umol/min); how it was run: as §1
[7] = compound: Cc1cc(C)c2cc(C3=CCCCC3)c(C)nc2c1; experiment: Mixed type inhibition of human 20S proteasome chymotryptic-like activity using Suc-LLVY-AMC as substrate assessed as Vmax for substrate at 6 uM by Lineweaver-Burk plot analysis (reference value: 0.1959 to 0.2691 umol/min); how it was run: as §1

B1: Proteasome Macropain subunit MB1 (Homo sapiens), P28074 (protein)
chain: MALASVLERPLPVNQRGFFGLGGRADLLDLGPGSLSDGLSLAAPGWGVPEEPGIEMLHGTTTLAFKFRHGVIVAADSRATAGAYIASQTVKKVIEINPYLLGTMAGGAADCSFWERLLARQCRIYELRNKERISVAAASKLLANMVYQYKGMGLSMGTMICGWDKRGPGLYYVDSEGNRISGATFSVGSGSVYAYGVMDRGYSYDLEVEQAYDLARRAIYQATYRDAYSGGAVNLYHVREDGWIRVSSDNVADLHEKYSGSTP
In the case of B1, the Vmax [1] is reported as 0.0959 µmol/min, the Vmax [2] is reported as 0.0329 µmol/min and the Vmax [3] is reported as 0.0587 µmol/min. For the same protein, the Vmax [4] was 0.0924 µmol/min, the Vmax [5] was 0.0466 µmol/min and the Vmax [6] was 0.0674 µmol/min. The Vmax [7] was 0.0703 µmol/min.
